Test results: ChEMBL document CHEMBL1132465, “Design and synthesis of thrombin inhibitors: analogues of MD-805 with reduced stereogenicity and improved potency” (J Med Chem, 1999)
Values joined by “and” are separate entries in the source; they are usually repeats but may differ in a detail not shown here. Equal entries are not always repeated.

How the values were obtained:
[1] = target: Chymotrypsinogen A (Bos taurus, UniProt P00766); assay: The compound was evaluated for the inhibitory activity against bovine Chymotrypsinogen
In short: (§1)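 Chromogenic assay run as for thrombin, with S-2222 (trypsin) or S-2586 (chymotrypsin) as substrate. Enzymes were bovine. Buffer was 0.05 M TRIS-HCl, pH 8.4. Compound stocks were in DMSO (final below 0.5%). Rate was read at 405 nm over 30 s. Ki came from double-reciprocal plots across a range of substrate concentrations.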

[2] = The compound was evaluated for the dose to double the control plasma APTT value in the human plasma; format: functional
In short: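 Human blood was anticoagulated with one-tenth volume 3.8% trisodium citrate and centrifuged at 1300g for 20 min to give platelet-poor plasma. Plasma was spiked with compound at 0 to about 150 μM. It was activated 5 min at 37 °C with bovine cephalin (ellagic acid) reagent, and clotting was started with 20 mM CaCl2. Clot time was read on a coagulometer. Concentration doubling APTT was read from a concentration–APTT plot.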

[3] = target: Plasminogen (Homo sapiens, UniProt P00747); assay: The compound was evaluated for the inhibitory activity against human plasmin
Sequence of Plasminogen (P00747 97-580 limits assumed): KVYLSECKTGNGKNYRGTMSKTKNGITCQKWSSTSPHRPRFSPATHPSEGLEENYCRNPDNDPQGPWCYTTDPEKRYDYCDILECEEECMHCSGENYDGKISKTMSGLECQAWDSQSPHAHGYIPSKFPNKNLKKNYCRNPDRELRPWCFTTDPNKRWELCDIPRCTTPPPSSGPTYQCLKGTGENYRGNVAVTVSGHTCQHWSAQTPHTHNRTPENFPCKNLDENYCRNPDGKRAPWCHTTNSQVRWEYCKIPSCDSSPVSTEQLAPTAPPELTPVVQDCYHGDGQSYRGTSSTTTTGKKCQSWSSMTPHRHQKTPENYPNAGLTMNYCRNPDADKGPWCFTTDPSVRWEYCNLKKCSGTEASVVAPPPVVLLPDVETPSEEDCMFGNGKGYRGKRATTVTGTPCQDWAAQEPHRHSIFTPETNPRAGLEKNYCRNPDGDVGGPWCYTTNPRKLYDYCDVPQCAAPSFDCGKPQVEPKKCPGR
Sequence of Plasminogen (P00747 581-810 limits assumed): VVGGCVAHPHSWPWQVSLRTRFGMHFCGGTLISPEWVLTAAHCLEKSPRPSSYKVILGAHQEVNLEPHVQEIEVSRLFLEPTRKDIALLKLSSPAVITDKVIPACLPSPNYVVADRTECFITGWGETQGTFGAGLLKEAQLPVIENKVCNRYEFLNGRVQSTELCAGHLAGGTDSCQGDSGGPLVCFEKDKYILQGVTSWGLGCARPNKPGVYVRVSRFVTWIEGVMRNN
In short: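 Human plasmin, S-2251 chromogenic substrate, 0.05 M TRIS-HCl pH 8.4. Run like the thrombin assay: DMSO stock (final below 0.5%), initial rate at 405 nm over 30 s, substrate varied across a range. Ki was calculated from Lineweaver-Burk intercepts of control and inhibited curves.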

[4] = TThe compound was evaluated for the APTT value expressed as multiplies of control and was measured at the termination of the experiment (45 min later) in the rat model of arterial thrombosis at 1.0 dose (mg/kg); format: functional
In short: (§2)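 Rat arterial thrombosis model with sc dosing 1 h before clamping the dorsal aorta. Blood was taken via carotid cannula into one-tenth volume 3.8% trisodium citrate just before clamping and at termination, 45 min later. APTT was measured on plasma and expressed as a multiple of control, mean ± SEM, n = 5.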

[5] = TThe compound was evaluated for the APTT value expressed as multiplies of control and was measured at the termination of the experiment (45 min later) in the rat model of arterial thrombosis at 10.0d ose (mg/kg); format: functional; in short: as §2
[6] = The compound was evaluated for the APTT value expressed as multiplies of control and was measured at the termination of the experiment (45 min later) in the rat model of arterial thrombosis at 2.0 dose (mg/kg); format: functional; in short: as §2
[7] = The compound was evaluated for the APTT value expressed as multiplies of control and was measured at the termination of the experiment (45 min later) in the rat model of arterial thrombosis at 3.0 dose (mg/kg); format: functional; in short: as §2
[8] = The compound was evaluated for the APTT value expressed as multiplies of control and was measured at the termination of the experiment (45 min later) in the rat model of arterial thrombosis at 30.0 dose (mg/kg); format: functional; in short: as §2
[9] = test system: Rattus norvegicus; assay: Percentage inhibition on venous stasis thrombosis in the rat at 2.0 dose (mg/kg); format: functional
In short: (§3)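 Rat acute venous stasis. The vessel was excised after 10 min and the thrombus weighed. Compound was dosed iv 2 min or sc 1 h before stasis. Result is % inhibition of mean control thrombus weight relative to placebo, mean ± SEM, n = 5.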

[10] = test system: Rattus norvegicus; assay: Percentage inhibition on venous stasis thrombosis in the rat at 3.0 dose (mg/kg); format: functional; in short: as §3
[11] = test system: Rattus norvegicus; assay: Percentage inhibition on venous stasis thrombosis in the rat at 6.0 dose (mg/kg); format: functional; in short: as §3
[12] = test system: Rattus norvegicus; assay: Percentage inhibition on the f fibrinogen accumulation in the rat model of Arterial thrombosis at 1.0 dose (mg/kg); format: functional
In short: (§4)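 Rat dorsal aorta injury model. Rats received 111In-labelled platelets 24 h and 125I-fibrinogen 10 min before injury. The aorta was clamped with modified forceps for 1 min, then blood flowed 45 min. The vessel was excised, washed in 5% citrate and gamma-counted, and counts were converted to mg blood equivalents. Dosing was iv 1 min or sc 1 h before clamping. Result is % inhibition versus placebo accumulation, mean ± SEM, n = 5.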

[13] = test system: Rattus norvegicus; assay: Percentage inhibition on the f fibrinogen accumulation in the rat model of Arterial thrombosis at 10.0 dose (mg/kg); format: functional; in short: as §4
[14] = test system: Rattus norvegicus; assay: Percentage inhibition on the f fibrinogen accumulation in the rat model of Arterial thrombosis at 2.0 dose (mg/kg); format: functional; in short: as §4
[15] = test system: Rattus norvegicus; assay: Percentage inhibition on the f fibrinogen accumulation in the rat model of Arterial thrombosis at 3.0 dose (mg/kg); format: functional; in short: as §4
[16] = test system: Rattus norvegicus; assay: Percentage inhibition on the f fibrinogen accumulation in the rat model of Arterial thrombosis at 30.0 dose (mg/kg); format: functional; in short: as §4
[17] = test system: Rattus norvegicus; assay: Percentage inhibition on the platelet accumulation in the rat model of Arterial thrombosis at 0.3 dose (mg/kg); format: functional; in short: as §4
[18] = test system: Rattus norvegicus; assay: Percentage inhibition on the platelet accumulation in the rat model of Arterial thrombosis at 10.0 dose (mg/kg); format: functional; in short: as §4
[19] = test system: Rattus norvegicus; assay: Percentage inhibition on the platelet accumulation in the rat model of Arterial thrombosis at 2.0 dose (mg/kg); format: functional; in short: as §4
[20] = test system: Rattus norvegicus; assay: Percentage inhibition on the platelet accumulation in the rat model of Arterial thrombosis at 3.0 dose (mg/kg); format: functional; in short: as §4
[21] = test system: Rattus norvegicus; assay: Percentage inhibition on the platelet accumulation in the rat model of Arterial thrombosis at 30.0 dose (mg/kg); format: functional; in short: as §4
[22] = test system: Rattus norvegicus; assay: Percentage inhibition on venous stasis thrombosis in the rat at 0.1 dose (mg/kg); format: functional; in short: as §3
[23] = test system: Rattus norvegicus; assay: Percentage inhibition on venous stasis thrombosis in the rat at 1.0 dose (mg/kg); format: functional; in short: as §3
[24] = target: T1, Trypsin II (Bos taurus, UniProt Q29463); assay: The compound was evaluated for the inhibitory activity against bovine trypsin; in short: as §1
T1 sequence (Q29463 whole entry): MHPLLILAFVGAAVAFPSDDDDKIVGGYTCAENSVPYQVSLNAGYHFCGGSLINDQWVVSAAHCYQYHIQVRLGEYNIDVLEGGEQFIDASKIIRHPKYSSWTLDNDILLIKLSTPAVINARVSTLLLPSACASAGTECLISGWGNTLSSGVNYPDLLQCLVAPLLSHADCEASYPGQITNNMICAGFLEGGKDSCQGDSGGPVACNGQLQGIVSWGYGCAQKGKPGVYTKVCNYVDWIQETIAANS

[25] = test system: Rattus norvegicus; assay: Percentage inhibition on venous stasis thrombosis in the rat at 0.05 dose (mg/kg); format: functional; in short: as §3

Which results are given for CC1(C)CNc2c(cccc2S(=O)(=O)NC(CCCN=C(N)N)C(=O)N2CCC(CCO)CC2)C1 (stereo not given)?
Ki [1]: > 83 µM; IC200 [2]: 1.9 µM; Ki [3]: 210 µM; APTT [4]: 1; APTT [5]: 1.7; APTT [6]: 1.5 and 1; APTT [7]: 1.5 and 1.3; APTT [8]: 2.5; Inhibition [9]: 79.8%; Inhibition [10]: 71.7%; Inhibition [11]: 95.2%; Inhibition [12]: 24.2%; Inhibition [13]: 45.5%; Inhibition [14]: 3.5%; Inhibition [15]: 28.8%; Inhibition [16]: 49.9%; Inhibition [17]: 58% and 36.4%; Inhibition [18]: 68.3%; Inhibition [19]: 38.5%; Inhibition [20]: 94.4% and 82% and 61.2%; Inhibition [21]: 69.8%; Inhibition [22]: 45.1%; Inhibition [23]: 100% and 50%; Ki [24]: 7.1 µM; Inhibition [25]: 2.3%
